Test results as given in ChEMBL document CHEMBL4715734, “Discovery of the Potent and Selective M1 PAM-Agonist N-[(3R,4S)-3-Hydroxytetrahydro-2H-pyran-4-yl]-5-methyl-4-[4-(1,3-thiazol-4-yl)benzyl]pyridine-2-carboxamide (PF-06767832): Evaluation of Efficacy and Cholinergic Side Effects” (J Med Chem, 2016).
pEC50: −log10 of the molar value. Activity calls are given as the source filed them. The rule behind the calls is not given here.

Tests used:
[1] = fCmax in dog at 3 mg/kg, po using spray-dried dispersion formulation; format: ADME, organism-based, Canis lupus familiaris; conditions: in vivo
[2] = Toxicity in rat assessed as increase in food intake at 10 mg/kg, po administered for 14 days; format: organism-based; conditions: in vivo, 336 h, time 14 day
How it was run: (§1)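 Two-week repeat-dose toxicity study in rats. Oral dosing in 0.5% methylcellulose at 3, 10, 30 (males)/15 (females) mg/kg, N=4/sex/dose. Food intake, body weight gain and histopathology were assessed.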

[3] = Unbound plasma concentration in […] in Sprague-Dawley rat model at 0.32 mg/kg, sc measured after 1.67 hrs; format: ADME, organism-based; conditions: in vivo
How it was run: (§2)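 Randomly selected animals (N=2/dose) at the end of the rat PPI study, T = 1.67 h. Dosed subcutaneously as a suspension in 0.5% methylcellulose in water. Plasma and brain concentrations were averaged.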

[4] = Unbound brain concentration in scopolamine-induced Wistar rat model at 0.32 mg/kg, po measured after 1 hr; format: ADME, organism-based; conditions: in vivo
[5] = Ratio of fAUC in rat brain to plasma; format: ADME, cell-free; conditions: brain and plasma, read-out: Ratio AUC
[6] = Unbound plasma concentration in scopolamine-induced Wistar rat model at 0.32 mg/kg, po measured after 1 hr; format: ADME, organism-based; conditions: in vivo
How it was run: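 Plasma sampled 1 h after oral dosing in satellite animals (N=2/dose) given the same dosing solution as the water-maze study (suspension in 0.5% methylcellulose in water); unbound concentration reported as the group average.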

Rattus norvegicus = assay: Reversal of scopolamine-induced memory impairment in Wistar rat model at 0.32 mg/kg, po administered 15 min before training followed by 30 mins later administration with scopolamine measured after 24 hrs by Morris water maze test
[7] = Fraction unbound in Wistar Han rat plasma; format: ADME
[8] = Unbound plasma concentration in amphetamine-induced C57BL/6J mouse model of hyperlocomotion at 1 mg/kg, sc measured after 1 hr; format: ADME, organism-based; conditions: in vivo
How it was run: (§3)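 Satellite PK animals from the mouse aLMA study, N=2/dose. Dosed subcutaneously with a solution in 5/15/80 DMSO/Solutol/water. Plasma and brain were sampled at T = 1 h.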

[9] = Toxicity in dog assessed as emesis at 5 mg/kg, po using spray-dried dispersion formulation; format: organism-based, Canis lupus familiaris; conditions: in vivo
How it was run: (§4)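 Dogs received single escalating oral doses as a spray-dried dispersion (10% drug loading with HPMCAS-M). The dispersion was suspended in 0.5 wt% methylcellulose/0.5 wt% HPMCAS in 20 mM tris buffer, pH 7.4. One dog per sex per dose was used, and clinical signs were recorded.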

[10] = biological target: T1, Muscarinic acetylcholine receptor M1 (Homo sapiens, UniProt P11229); assay: Agonist activity at muscarinic M1 receptor (unknown origin) expressed in CHO cells assessed as accumulation of inositol phosphate measured after 30 mins by HTRF assay; format: functional, cell-based
T1 sequence (P11229 whole entry): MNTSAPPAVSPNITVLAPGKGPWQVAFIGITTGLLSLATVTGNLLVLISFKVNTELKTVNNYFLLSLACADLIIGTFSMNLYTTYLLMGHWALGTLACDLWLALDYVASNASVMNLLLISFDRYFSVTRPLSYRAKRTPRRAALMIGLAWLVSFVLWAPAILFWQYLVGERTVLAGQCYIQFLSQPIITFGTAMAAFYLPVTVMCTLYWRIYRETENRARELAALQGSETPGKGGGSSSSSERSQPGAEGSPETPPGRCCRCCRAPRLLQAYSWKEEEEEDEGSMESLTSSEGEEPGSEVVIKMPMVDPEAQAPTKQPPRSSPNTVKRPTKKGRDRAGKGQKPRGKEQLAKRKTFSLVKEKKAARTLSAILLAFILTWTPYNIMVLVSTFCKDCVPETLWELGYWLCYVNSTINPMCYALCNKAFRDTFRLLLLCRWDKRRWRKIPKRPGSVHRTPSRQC

[11] = Ratio of AUC in rat brain to fAUC in rat plasma; format: ADME, cell-free; conditions: in vivo
[12] = biological target: T1, Muscarinic acetylcholine receptor M1; assay: Positive allosteric modulation of muscarinic M1 receptor (unknown origin) expressed in CHO cells assessed as increase in Ach-induced accumulation of inositol phosphate accumulation measured after 30 mins by HTRF assay; format: functional, cell-based
[13] = Ratio of fAUC in brain to plasma of scopolamine-induced Wistar rat model at 0.1 mg/kg, po measured after 1 hr; format: ADME, organism-based; conditions: brain and plasma, read-out: Ratio AUC
[14] = Lipophilicity, log D of compound; format: physicochemical; conditions: octanol/water
[15] = Toxicity in dog assessed as ataxia at 45 mg/kg, po using spray-dried dispersion formulation measured after 45 mins; format: organism-based, Canis lupus familiaris; conditions: in vivo, 0.75 h; how it was run: as §4
[16] = Unbound brain concentration in CD-1 mouse at 1 mg/kg, sc measured after 2 hrs by LC-MS/MS analysis; format: ADME, organism-based; conditions: in vivo
[17] = Toxicity in male Beagle dog assessed as decrease in QT interval at 3 mg/kg, po administered as single dose observed upto 9 hrs post last dose by telemetry; format: organism-based, Canis lupus familiaris; conditions: in vivo
How it was run: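 Crossover telemetry study in dogs at three oral doses (0.3, 1 and 3 mg/kg), N=4. Endpoints were blood pressure, maximum systolic left ventricular pressure, LV +dP/dt max, activity, heart rate, and RR, QT and QTc intervals, followed up to 9 h post dose.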

[18] = biological target: T1, Muscarinic acetylcholine receptor M1; assay: Partial agonist activity at muscarinic M1 receptor (unknown origin) assessed as recruitment of beta-arrestin by Path Hunter assay; format: cell-based, CHO
[19] = Toxicity in dog assessed as side-to-side head movements at 45 mg/kg, po using spray-dried dispersion formulation measured after 45 mins; format: organism-based, Canis lupus familiaris; conditions: in vivo, 0.75 h
[20] = Toxicity in rat assessed as histopathological changes at 3 to 30 mg/kg, po administered for 14 days; format: organism-based; conditions: in vivo, 336 h, dose 3-30 mg/kg, time 14 day; how it was run: as §1
[21] = Unbound plasma concentration in amphetamine-induced C57BL/6J mouse model of hyperlocomotion at 0.32 mg/kg, sc measured after 1 hr; format: ADME, organism-based; conditions: in vivo; how it was run: as §3
[22] = Toxicity in dog assessed as emesis at 3 mg/kg, po using spray-dried dispersion formulation; format: organism-based, Canis lupus familiaris; conditions: in vivo; how it was run: as §4
Mus musculus = assay: Reversal of amphetamine-induced hyperlocomotion in C57BL/6J mouse at 1 mg/kg, sc incubated for 30 mins followed by addition of amphetamine measured after 90 mins; format: functional, organism-based; conditions: time 120.0 min
How it was run: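 The compound was given sc as a solution in 5/15/80 DMSO/Solutol/water, and amphetamine-induced locomotor activity was compared with vehicle. Plasma and brain exposure came from a satellite group (N=2/dose) sampled at 1 h after the same dosing.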

[23] = Ratio of AUC in C57BL/6 mouse brain to plasma at 1 mg/kg, sc; format: ADME, organism-based; conditions: brain and plasma, read-out: Ratio AUC
[24] = fCmax in rat at 30 mg/kg, po administered for 14 days; format: ADME, organism-based; conditions: in vivo, 336 h, time 14 day
How it was run: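 2-week repeat oral dosing in rats, 0.5% methylcellulose formulation; N=4/sex/dose; doses 3, 10, 30 (males)/15 (females) mg/kg; unbound exposures reported per dose and sex.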

[25] = Toxicity in dog assessed as induction of loose stool at 3 mg/kg, po using spray-dried dispersion formulation; format: organism-based, Canis lupus familiaris; conditions: in vivo
[26] = Unbound plasma concentration in […] in Sprague-Dawley rat model at 3.2 mg/kg, sc measured after 1.67 hrs; format: ADME, organism-based; conditions: in vivo; how it was run: as §2
[27] = Toxicity in dog assessed as convulsion at 45 mg/kg, po using spray-dried dispersion formulation measured after 45 mins; format: organism-based, Canis lupus familiaris; conditions: in vivo, 0.75 h; how it was run: as §4
[28] = Ratio of fAUC in monkey brain to plasma; format: ADME, cell-free, Macaca mulatta; conditions: rhesus monkey, brain and plasma; read-out: Ratio AUC

Which fCmax [1] does the source give for `Cc1cnc(C(=O)N[C@H]2CCOC[C@@H]2O)cc1Cc1ccc(-c2cscn2)cc1` here?
The fCmax was 568 nM.

And the Activity [2]?
Its Activity is “Non-Toxic”.

What about the “Cp(f)” value [3] of the same molecule?
The value was 11.9 nM.

What about the “Drug uptake(free)” value [4] of the same molecule?
Its value is 1.3 nM.

What about the Kp uu [5] of the same molecule?
The Kp uu was 0.34.

What about the “Cp(f)” value [6] of the same molecule?
The value was 3.7 nM.

What about the Activity (Rattus norvegicus) of the same molecule?
The Activity was “Active”.

And the Fu [7]?
The Fu was 4.3%.

And the “Cp(f)” value [8]?
Its value is 76.1 nM.

And the Activity [9]?
The Activity was “Toxic”.

What about the pEC50 [10] of the same molecule?
Its pEC50 is ≤ 5.04.

And the “Ratio AUC” value [11]?
Its value is 0.36.

And the pEC50 [12]?
The pEC50 was 6.35.

And the Kp uu at 1 h [13]?
Its Kp uu at 1 h is 0.34.

What about the logD [14] of the same molecule?
The logD was 2.2.

And the Activity [15]?
Its Activity is “Toxic”.

What about the “Drug uptake(free)” value [16] of the same molecule?
The value was 14.3 nM.

What about the Activity [17] of the same molecule?
The Activity was “Toxic”.

What about the pEC50 [18] of the same molecule?
Its pEC50 is 5.41.

What about the Activity [19] of the same molecule?
The Activity was “Toxic”.

And the Activity [20]?
The Activity was “Non-Toxic”.

And the “Cp(f)” value [21]?
The value was 23.4 nM.

And the Activity [22]?
Its Activity is “Toxic”.

And the Activity (Mus musculus)?
The Activity was “Active”.

What about the Kp [23] of the same molecule?
Its Kp is 0.2.

What about the fCmax [24] of the same molecule?
Its fCmax is 1221 nM.

And the Activity [25]?
The Activity was “Toxic”.

What about the “Cp(f)” value [26] of the same molecule?
Its value is 123 nM.

What about the Activity [27] of the same molecule?
The Activity was “Toxic”.

What about the Kp uu [28] of the same molecule?
Its Kp uu is 0.51.
